DNMT1 inh: blocks human DNA methyltransferase DNMT1; P26358; inhibition (reported as % activation of signal), % at 10 µM; 360,000 tested, 0.83% active; AID 588458; DNMT1 molecular beacon, Hinp1I cleavage, fluorescence; in the data active means inhibition above about 50%
STEP inh: inhibitors of human striatal-enriched phosphatase STEP | P54829 | recombinant STEP, OMFP fluorogenic substrate, fluorescence | inhibition, % at 20 µM | 360,000 tested, 0.25% active;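 active means inhibition at 20 µM, scaled per plate between control wells, above about 37%, limit read from the data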
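Measure: Control-normalized % inhibition with plate pattern correction | Test system: STEP phosphatase, cell-free reaction | Medium: pH 6.0 Bis-Tris with DTT and Tween 20 | Technique: Fluorescence, 480/540 nm | Times: Reaction 20 min, ambient temperature | Doses: Single compound dose of 20 µM, 1% DMSO final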
SUMO1-SIM PPI: modulators of human SUMO1-mediated protein-protein interactions. P63165. SUMO1 binding to a labelled peptide, TR-FRET, 1 h. inhibition, % at 20 µM. 360,000 tested, 0.33% active; in the data active means inhibition above about 37%
Target sequence (P63165 whole entry, looked up): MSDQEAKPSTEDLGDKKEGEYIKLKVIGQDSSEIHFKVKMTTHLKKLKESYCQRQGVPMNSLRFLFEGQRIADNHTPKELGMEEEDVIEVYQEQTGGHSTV
LMPTP block: blocks human LMPTP phosphatase; P24666; 360,000 tested, 0.22% active; recombinant LMPTP-A, OMFP fluorogenic substrate, fluorescence intensity; AID 651560; inhibition, % at 20 µM;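 active means compounds that cut the enzyme signal by at least half of the control window in the single-dose screen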
Target sequence (P24666 whole entry, looked up): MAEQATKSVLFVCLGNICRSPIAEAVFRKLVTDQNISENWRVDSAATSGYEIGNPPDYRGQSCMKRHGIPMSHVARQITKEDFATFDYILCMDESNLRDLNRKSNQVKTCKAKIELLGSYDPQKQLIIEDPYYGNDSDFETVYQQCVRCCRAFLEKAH
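Buffer or medium: Bis-Tris pH 6.0, DTT, detergent; Assay system: LMPTP-A enzyme; Quantity: 0.625 nM enzyme; Detection: endpoint fluorescence intensity; Times: 50 min dark incubation at room temperature; Controls: substrate-only low control, DMSO enzyme-plus-substrate high control; Doses: single 20 µM dose; Read-out: percent inhibition versus substrate-only and uninhibited controls; Reagent: 400 µM OMFP.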
Scp-1 inhibitor: inhibitors of human Scp-1 phosphatase | 340,000 tested, 0.88% active | inhibition, % at 20 µM | Q9GZU7 | AID 493091 | Recombinant Scp1, phosphopeptide, malachite green phosphate absorbance;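 active means inhibition above about 50% at 20 µM, limit read from the data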
Target sequence (Q9GZU7 76-261 limits assumed): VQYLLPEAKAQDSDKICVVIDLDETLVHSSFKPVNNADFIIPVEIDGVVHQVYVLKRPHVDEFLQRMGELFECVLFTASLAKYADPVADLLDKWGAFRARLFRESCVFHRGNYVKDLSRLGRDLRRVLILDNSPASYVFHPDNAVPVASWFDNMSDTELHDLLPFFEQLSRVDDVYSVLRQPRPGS
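Times: enzyme reaction 45 min at room temperature, colour 5 min, stabilisation 30 min. Material: SCP-1 catalytic fragment, aa 76-261. Medium: Acidic Tris acetate buffer with magnesium and detergent. Signal: colorimetric free-phosphate detection, absorbance 630 nm. Read-out basis: % inhibition of SCP-1 phosphate liberation. Reagent: Phosphorylated 17-residue peptide substrate.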
A number is an active result; n = inactive; x = not tested or not shown. An excerpt weighted towards active compounds, which were near 1.7% of everything screened.

SMILES	DNMT1 inh	STEP inh	SUMO1-SIM PPI	LMPTP block	Scp-1 inhibitor
COc1ccc(NC(=O)CSc2nnc(-c3ccco3)c(-c3ccco3)n2)cc1OC	n	n	n	n	n
Cc1ccccc1CSCC(=O)NCCSc1ccccn1	n	n	48.9	n	n
S=c1[nH]nc(-c2cc(-c3ccccc3)n[nH]2)n1/N=C/c1ccc(Br)s1	n	n	60.8	n	n
CCCCN(C(=O)c1cc(-c2ccco2)nc2ccccc12)c1c(N)n(CCC)c(=O)[nH]c1=O	53	n	n	n	61
Cc1cc(C)c(S(=O)(=O)c2ccccc2)c(OC(=O)c2c(F)cccc2F)n1	n	n	n	n	n
O=C(CCOc1ccc(F)cc1)Nc1nccs1	n	n	n	n	n
CN(C)S(=O)(=O)c1ccc(C(=O)OCC(=O)c2ccc3c(c2)NC(=O)CO3)cc1	n	n	n	57	n
O=C1CC(c2ccc(O)c(O)c2)Oc2c1ccc(O)c2O (stereo unspecified)	n	n	n	60	53
Cc1ccc(C(=O)Nc2nnc(CC(=O)N/N=C/c3ccc(O)c(O)c3)s2)cc1	n	n	96	n	n
COC(=O)c1cc(O)cc(OC)c1Oc1cc(C)cc(O)c1C(=O)O	n	n	44	n	58
CCOC(=O)C1Nc2ccc(C(=O)O)cc2C2C=CCC12 (stereo unspecified)	60	42	48	n	n
CN(C)c1ccc(NC(=O)CSc2nnc(-c3ccco3)c(-c3ccco3)n2)cc1	n	n	n	n	n
C/C(=N\NC(=O)c1ccccc1)C1C2C=CC(C2)C1(C)C (stereo unspecified)	n	n	n	n	n
Cc1cn(CC(=O)NCc2ccc(N(C)C)cc2)c(=O)[nH]c1=O	n	n	n	n	n
c1coc(CSSCc2ccco2)c1	101.2	n	n	n	n
O=C(CSc1nc(-c2ccc(F)cc2)nc2c1Cc1ccccc1O2)Nc1ccc(C(=O)O)cc1	95	96	106	85	102
COc1ccc(N2CCN(C(=O)COC(=O)c3cccc(OC)c3O)CC2)cc1	n	n	n	n	n
Cc1ccc(C)c(C(=O)CN2Cc3ccccc3C2=O)c1	n	n	46	n	n
CC(C)Oc1ccc(C(=O)Nc2ccc(N3CCCC3)cc2)cc1	53	n	n	n	n
CCOc1ccc2c(ccc(/C=C/c3cc(C)c4cccnc4c3O)[n+]2C)c1	n	n	n	76	52
COc1ccc(C2C(C(C)=O)=C(C)Nc3ncnn32)cc1 (stereo unspecified)	n	n	n	n	n
COc1ccc(N(CC(=O)NCCSCc2ccco2)S(=O)(=O)c2ccc(C)cc2)cc1	n	n	n	n	n
O=C(O)CCCNc1cc(N2CCN(C(=O)c3ccco3)CC2)c2noc3c2c1C(=O)c1ccccc1-3	n	45.1	53.8	n	78.2
Cc1ccsc1/C=C1/C(=O)NN(c2ccccc2)C1=O	n	n	n	n	n
CN1CCN(C(=O)c2ccc3c(=O)n(CCc4ccccc4)c(=S)[nH]c3c2)CC1	n	n	41	n	n
SMILES	DNMT1 inh	STEP inh	SUMO1-SIM PPI	LMPTP block	Scp-1 inhibitor
CCOc1ccc(OCC)c(NC(=O)CSCCc2ccccn2)c1	n	n	n	n	n
Cc1ccc(-c2nc(NCCN3CCOCC3)c3ccccc3n2)cc1	n	n	n	49.8	n
C[C@@H]1CN([C@H](C)CO)C(=O)c2cc(Br)cnc2O[C@H]1CN(C)C(=O)CC1CC1	n	n	n	n	x
O=C(CSc1nnc(-c2ccco2)c(-c2ccco2)n1)Nc1ccccc1	118.5	n	76.9	52.8	58.5
CCCC(=O)Nc1ccc2nc(SCC(=O)Nc3ccc(N4CCOCC4)c(Cl)c3)sc2c1	n	n	n	n	n
O=C1O[C@H](CO)[C@@H](O)[C@H](O)[C@H]1O	n	n	n	n	n
COc1cc2c(ccc3cc(OC)c(OC)c(O)c32)cc1O	84.9	53.2	n	61.8	69.0
CC(CCCN1CCCC1)Nc1ccnc2cc(Cl)ccc12 (stereo unspecified)	n	n	n	76.2	n
COc1ccc2cc1Oc1ccc(cc1)CC1c3c(cc(OC)c4c3Oc3cc5c(cc3O4)CCNC5C2)CCN1C (stereo unspecified)	n	n	n	77	n
CC(C(=O)N(C)C1CCS(=O)(=O)C1)N1C(=O)/C(=C/c2ccco2)SC1=S (stereo unspecified)	n	n	n	n	n
O=C(COC(=O)c1ccccc1)Nc1cccc(S(=O)(=O)N2CCCCC2)c1	n	n	n	n	n

Bioassay records (PubChem BioAssay)
